Legend:
Thymidylate synthase [1] = target: T1, Thymidylate synthase (Mus musculus, UniProt P07607); experiment: Compound was tested for the binding affinity against thymidylate synthase from L1210 mouse leukemia cells; value given as 2.4,1.8; format: cell-based; settings: read-out: Ki app
Method in brief: (§1)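 Enzyme source was partially purified thymidylate synthase from L1210 mouse leukemia cells that overproduce TS through TS gene amplification. Apparent Ki was determined alongside the control CB3717 in each experiment. The test Kiapp/CB3717 Kiapp ratio was multiplied by the mean CB3717 Kiapp across experiments to allow comparison between experiments.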

L1210 [2] = experiment: Compound was tested for the inhibition of L1210 cell growth in mouse; value given as 1.7,2.0; format: functional, cell-based
L1210 [3] = experiment: Compound was tested for the inhibition of L1210:1565 cell growth in mouse; value given as 3.5,4.1; format: functional, cell-based
Thymidylate synthase [4] = target: T1, Thymidylate synthase; experiment: Binding affinity against thymidylate synthase from L1210 mouse leukemia cells; format: cell-based; settings: read-out: Ki app; method in brief: as §1
L1210 [5] = experiment: Compound was tested for the inhibition of L1210 cell growth in mouse.; format: functional, cell-based
L1210 [6] = experiment: Compound was tested for the inhibition of L1210: 1565 cell growth in mouse.; format: functional, cell-based
L1210 [7] = experiment: Compound was tested for the inhibition of L1210: 1565 cell growth in mouse; value given as 3.9, 3.0; format: functional, cell-based
L1210 [8] = experiment: Compound was tested for the inhibition of L1210 cell growth in mouse; value given as 7.2, 7.2; format: functional, cell-based
Thymidylate synthase [9] = target: T1, Thymidylate synthase; experiment: Compound was tested for the binding affinity against thymidylate synthase from L1210 mouse leukemia cells; value given as 0.9, 2.0; format: cell-based; settings: read-out: Ki app; method in brief: as §1
L1210 [10] = experiment: Compound was tested for the inhibition of L1210 cell growth in mouse; Value was given as 2.3,1.8.; format: functional, cell-based
L1210 [11] = experiment: Compound was tested for the inhibition of L1210: 1565 cell growth in mouse; value given as 8.2, 7.8; format: functional, cell-based
L1210 [12] = experiment: Compound was tested for the inhibition of L1210: 1565 cell growth in mouse; value given as 3.6, 2.7; format: functional, cell-based
L1210 [13] = experiment: Compound was tested for the inhibition of L1210: 1565 cell growth in mouse; value given as 1.2, 1.6; format: functional, cell-based
L1210 [14] = experiment: Compound was tested for the inhibition of L1210: 1565 cell growth in mouse; Value given as 1.3,0.84; format: functional, cell-based

T1 sequence (P07607 whole entry): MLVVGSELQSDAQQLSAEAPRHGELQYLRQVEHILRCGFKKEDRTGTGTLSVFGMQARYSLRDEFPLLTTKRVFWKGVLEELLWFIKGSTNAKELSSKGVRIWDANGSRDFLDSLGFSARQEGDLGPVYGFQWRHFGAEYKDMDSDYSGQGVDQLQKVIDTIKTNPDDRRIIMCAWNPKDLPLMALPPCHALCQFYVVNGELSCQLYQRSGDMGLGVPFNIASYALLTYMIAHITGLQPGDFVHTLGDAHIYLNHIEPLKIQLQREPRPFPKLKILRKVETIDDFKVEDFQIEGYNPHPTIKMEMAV

Row | Ki (Thymidylate synthase [4]) [nM] | IC50 (L1210 [5]) [nM] | IC50 (L1210 [6]) [nM] | SMILES | other results
1 |  |  |  | C#CCN(c1ccc(C(=O)N[C@@H](CCc2nnnn2CC(=O)O)C(=O)O)cc1)C1CCc2cc3nc(C)nc(O)c3cc21 (some centres not stated) | Ki (Thymidylate synthase [1]): 2.4 nM; IC50 (L1210 [2]): 2000 nM; IC50 (L1210 [3]): 4100 nM
2 | 2.2 | 19000 | 13000 | C#CCN(c1ccc(C(=O)N[C@@H](CCc2nnnn2CC(=O)N[C@H](C)C(=O)O)C(=O)O)cc1)C1CCc2cc3nc(C)nc(O)c3cc21 (some centres not stated) | 
3 | 0.26 |  |  | C#CCN(c1ccc(C(=O)N[C@@H](CCC(=O)N[C@@H](CCc2nnnn2CC(=O)O)C(=O)O)C(=O)O)cc1)C1CCc2cc3nc(C)nc(O)c3cc21 (some centres not stated) | IC50 (L1210 [7]): 3900 nM; IC50 (L1210 [8]): 7200 nM
4 | 2 | 220 | 14000 | C#CCN(Cc1cc2c(O)nc(C)nc2cc1C)c1ccc(C(=O)N[C@@H](CCC(=O)N[C@H](CCC(=O)O)C(=O)O)C(=O)O)cc1 | 
5 |  | 2700 | 2300 | C#CCN(c1ccc(C(=O)N[C@@H](CCc2nnnn2CCCC(=O)O)C(=O)O)cc1)C1CCc2cc3nc(C)nc(O)c3cc21 (some centres not stated) | Ki (Thymidylate synthase [9]): 2 nM
6 | 0.78 |  | 4400 | C#CCN(c1ccc(C(=O)N[C@@H](CCC(=O)N(C)[C@H](CCC(=O)O)C(=O)O)C(=O)O)cc1)C1CCc2cc3nc(C)nc(O)c3cc21 (some centres not stated) | IC50 (L1210 [10]): 2300 nM
7 | 0.78 | 490 | 680 | C#CCN(c1ccc(C(=O)N[C@@H](CCCS(=O)(=O)c2nnc[nH]2)C(=O)O)cc1)C1CCc2cc3nc(C)[nH]c(=O)c3cc21 (some centres not stated) | 
8 | 2.4 | 1900 |  | C#CCN(c1ccc(C(=O)N[C@@H](CCC(=O)N[C@H](C)C(=O)NS(=O)(=O)c2ccccc2)C(=O)O)cc1)C1CCc2cc3nc(C)nc(O)c3cc21 (some centres not stated) | IC50 (L1210 [11]): 8200 nM
9 | 2.6 | 440 |  | C#CCN(c1ccc(C(=O)N[C@@H](CCC(=O)N[C@H](CCC)c2nnn[nH]2)C(=O)O)cc1)C1CCc2cc3nc(C)[nH]c(=O)c3cc21 (some centres not stated) | IC50 (L1210 [12]): 3600 nM
10 | 1.1 | 420 | 1400 | C#CCN(c1ccc(C(=O)N[C@@H](CCC(=O)N[C@H](C)C(=O)O)C(=O)O)cc1)C1CCc2cc3nc(C)nc(O)c3cc21 (some centres not stated) | 
11 | 2.2 | 640 |  | C#CCN(c1ccc(C(=O)N[C@@H](CCC(=O)N[C@H](C)c2nnn[nH]2)C(=O)O)cc1)C1CCc2cc3nc(C)[nH]c(=O)c3cc21 (some centres not stated) | IC50 (L1210 [13]): 1600 nM
12 | 1.7 | 180 |  | C#CCN(c1ccc(C(=O)N[C@@H](CCc2nnn(CC(=O)O)n2)C(=O)O)cc1)C1CCc2cc3nc(C)nc(O)c3cc21 (some centres not stated) | IC50 (L1210 [14]): 1300 nM
13 | 0.2 | 1500 | 1300 | C#CCN(c1ccc(C(=O)N[C@@H](CCC(=O)N[C@H](CCC(=O)O)c2nnn[nH]2)C(=O)O)cc1)C1CCc2cc3nc(C)[nH]c(=O)c3cc21 (some centres not stated) | 

Row | SMILES | Ki (Thymidylate synthase [4]) [nM] | IC50 (L1210 [5]) [nM] | IC50 (L1210 [6]) [nM] | other results
14 | C#CCN(c1ccc(C(=O)N[C@@H](CCC(=O)N[C@H](CCC(=O)O)C(=O)O)C(=O)O)cc1)C1CCc2cc3nc(C)nc(O)c3cc21 (some centres not stated) | 0.42 | 300 | 2200 | 
